A value given as a limit tells only on which side of the number the result lay.

What is called Ki is a dissociation constant, usually derived from enzyme kinetics or from competition with a known ligand. For orientation: EC50 means the concentration at which the effect is half-maximal.

Data set [1] concerns the target T1, Peroxisome proliferator-activated receptor gamma (Homo sapiens, UniProt P37231).
T1 sequence (P37231 whole entry): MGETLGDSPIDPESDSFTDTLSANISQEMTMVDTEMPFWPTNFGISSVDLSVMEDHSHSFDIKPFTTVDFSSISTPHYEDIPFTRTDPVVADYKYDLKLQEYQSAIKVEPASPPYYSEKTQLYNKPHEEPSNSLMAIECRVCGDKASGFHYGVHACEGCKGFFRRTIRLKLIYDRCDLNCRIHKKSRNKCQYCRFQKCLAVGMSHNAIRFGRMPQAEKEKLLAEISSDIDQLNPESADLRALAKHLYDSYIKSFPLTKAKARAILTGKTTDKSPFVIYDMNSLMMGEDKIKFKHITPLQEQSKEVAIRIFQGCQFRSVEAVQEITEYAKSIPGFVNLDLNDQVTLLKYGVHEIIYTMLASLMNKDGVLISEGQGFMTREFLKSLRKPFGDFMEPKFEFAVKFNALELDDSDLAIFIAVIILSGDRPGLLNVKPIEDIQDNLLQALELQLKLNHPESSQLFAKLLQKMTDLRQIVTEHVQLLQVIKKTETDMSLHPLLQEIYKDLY
Kind of data set: Displacement of [3H]rosiglitazone from human PPARgamma receptor. (In general: Loss of bound radioactivity is the signal in a displacement assay; it reports binding, not function.)

Data set [2] addresses T1, Peroxisome proliferator-activated receptor gamma. Briefly: Agonist activity at human PPARgamma by Gal4 transactivation assay. The class given is functional.
The target in data set [3] is T2, Peroxisome proliferator-activated receptor alpha (Homo sapiens, UniProt Q07869).
T2 sequence (Q07869 whole entry): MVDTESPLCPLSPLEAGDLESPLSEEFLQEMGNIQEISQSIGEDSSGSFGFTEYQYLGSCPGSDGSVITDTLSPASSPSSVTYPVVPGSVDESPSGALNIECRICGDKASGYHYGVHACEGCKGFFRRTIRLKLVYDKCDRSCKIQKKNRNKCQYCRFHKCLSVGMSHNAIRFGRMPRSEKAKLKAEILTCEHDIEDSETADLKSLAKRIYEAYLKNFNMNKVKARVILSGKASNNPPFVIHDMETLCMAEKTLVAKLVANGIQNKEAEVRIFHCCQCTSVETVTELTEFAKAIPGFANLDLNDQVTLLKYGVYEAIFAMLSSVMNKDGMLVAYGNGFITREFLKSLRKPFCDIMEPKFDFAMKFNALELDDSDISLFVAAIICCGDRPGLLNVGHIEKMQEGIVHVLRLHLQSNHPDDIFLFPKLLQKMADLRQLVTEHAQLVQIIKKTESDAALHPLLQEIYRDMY
Kind of data set: Agonist activity at human PPARalpha by Gal4 transactivation assay. The class given is functional.

Another data set relates to Caco-2. Briefly: Absorption in human Caco-2 cells. The class given is ADME, cell-based. Also noted: concentration or dose not given beside the values.
In data set [4] the test system is Liver microsomes. Briefly: Metabolic stability in human hepatocyte microsomes. It is filed as ADME, Microsome.
Data set [5] deals with Liver microsomes. Kind of data set: Metabolic stability in rat hepatocyte microsomes. It is filed as ADME, Microsome.
Data set [6] deals with Mus musculus. Briefly: Lipid lowering effect in po dosed C57BL/6J ob/ob mouse assessed as triglyceride level relative to untreated control. The class given is functional. A digest of the protocol: (§1)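 Male C57BL/6J ob/ob mice (n = 8–12 per dose) were gavaged with 3 mg/kg daily for four days in 1% hydroxyethyl cellulose (2.5 ml/kg). On day five, heparinized retro-orbital plasma was collected under CO₂ anaesthesia. Plasma level was expressed as percent change from the mean of vehicle-treated mice. Groups were compared by ANOVA and one-tailed Dunnett's test.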

The test system of data set [7] is Mus musculus. Kind of data set: Glucose lowering effect in po dosed C57BL/6J ob/ob mouse assessed as insulin level relative to untreated control. It is filed as functional. A digest of the protocol: as §1
The test system of data set [8] is Mus musculus. Briefly: Effect on bodyweight in po dosed C57BL/6J ob/ob mouse assessed as body weight gain relative to untreated control. The class given is functional. The procedure, abridged: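 Male C57BL/6J ob/ob mice (n = 8–12 per dose) were randomized on glycemia and gavaged with 3 mg/kg daily for four days, between 3 and 5 pm, as a suspension in 1% hydroxyethyl cellulose (2.5 ml/kg). Body weight gain was each mouse's end-of-study minus starting weight. Groups were compared with control by ANOVA and one-tailed Dunnett's test.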

For data set [9], the target named is T3, Peroxisome proliferator-activated receptor alpha (Homo sapiens) (UniProt Q07869).
T3 sequence (whole entry): T2 sequence (Q07869 whole entry)
Briefly: Agonist activity at human PPARalpha at transactivation EC50 by Gal4 transactivation assay relative to at 10 uM WY-14643.

On to `CO/N=C(\c1ccccc1)c1ccc2c(c1)C(C)(C)CCN2CCOc1ccc(C[C@H](OC(C)=O)C(=O)O)cc1`, for which, in data set [1], the Ki was above 10000 nM. The concentration giving a half-maximal response (EC50) entry in data set [2] and in data set [3] was “Not Active” throughout.
With `CCO[C@@H](Cc1ccc(OCCN2CCC(C)(C)c3cc(/C(=N/OC)c4ccccc4)ccc32)cc1)C(=O)O`, the Activity in the data set with Caco-2 is on record as 100%; in the data set with Mus musculus [6] it was -5%; in the data set on Mus musculus [7], -20%; in the data set with Mus musculus [8], -33%. Moreover, the Stability with Liver microsomes [4] and in the data set with Liver microsomes [5] was 0% throughout.
In turn, `CCOC(=O)N(CC(=O)O)Cc1ccc(OCCN2CCC(C)(C)c3cc(/C(=N/OC)c4ccccc4)ccc32)cc1` came in with an inhibition constant Ki in [1] above 10000 nM. Besides, the EC50 in data set [2] (read-out: EC50) is 10000 nM; in data set [3] it was “Not Active”.
In data set [1], `C=CCO/N=C(\c1ccccc1)c1ccc2c(c1)C(C)(C)CCN2CCOc1ccc(C[C@H](OCC)C(=O)O)cc1` showed an inhibition constant (Ki) of 54.2 nM. Moreover, the figures for the concentration for a half-maximal effect (EC50) in data set [2] (read-out: EC50) and in data set [3] (read-out: EC50) were 13 nM and 73 nM, respectively. Further, the Activity in the data set on Caco-2 was found to be 95%; in data set [9], 152%. In addition, the values for the Stability in the data set with Liver microsomes [4] and with Liver microsomes [5] were 47% and 20%, respectively.
For `CO/N=C(\c1ccccc1)c1ccc2c(c1)C(C)(C)CCN2CCOc1ccc(C[C@H](Nc2ccccc2C(=O)c2ccccc2)C(=O)O)cc1`, the inhibitory constant (Ki) in data set [1] was 54 nM. In addition, the EC50 is 14 nM in data set [2] (read-out: EC50) and 10000 nM in [3] (read-out: EC50). Besides, the Activity in the data set with Caco-2 worked out at 22%; in data set [9], 11%.
In turn, `CO/N=C(\c1ccccc1)c1ccc2c(c1)C(C)(C)CCN2CCOc1ccc(C[C@H](OCC(F)(F)F)C(=O)O)cc1` displayed an inhibition constant Ki in data set [1] of 33 nM. Also, the EC50 was 125 nM in data set [2] (read-out: EC50) and 1000 nM in data set [3] (read-out: EC50). The Activity in the data set on Caco-2 was 100%; in the data set with Mus musculus [6] it was 9%; with Mus musculus [7], -17%; with Mus musculus [8], 304%; in [9], 50%. Further, the Stability in the data set with Liver microsomes [4] is given as 27%; with Liver microsomes [5], 18%.
Consider `CCO[C@@H](Cc1ccc(OCCN2CCC(C)(C)c3cc(/C(=N/OCC4CC4)c4ccccc4)ccc32)cc1)C(=O)O`, for which, in data set [1], the inhibition constant (Ki) is 254 nM. Further, the 50% effective concentration (EC50) in data set [2] (read-out: EC50) was found to be 7.52 nM; in data set [3] (read-out: EC50), 9 nM. The Activity is 93% in the data set with Caco-2; -2% with Mus musculus [6]; -2% in the data set on Mus musculus [7]; 107% with Mus musculus [8]; 145% in data set [9]. Moreover, the results for the Stability in the data set on Liver microsomes [4] and with Liver microsomes [5] were 84% and 32%, respectively.
The molecule `CCO[C@@H](Cc1ccc(OCCN2CCC(C)(C)c3cc(/C(=N/OCc4ccccc4)c4ccccc4)ccc32)cc1)C(=O)O` came in with a Ki in data set [1] of 18.4 nM. The results for the EC50 in data set [2] (read-out: EC50) and in data set [3] (read-out: EC50) were 7 nM and 34 nM, respectively. For the same molecule, the Activity in the data set on Caco-2 was 90%; in the data set with Mus musculus [6], -27%; in the data set on Mus musculus [7], 51%; in the data set on Mus musculus [8], 0.23%; in data set [9] it was 137%. Besides, the Stability in the data set on Liver microsomes [4] came to 59%; in the data set with Liver microsomes [5] it was 35%.
`CN(CCOc1ccc(CC2SC(=O)NC2=O)cc1)c1ccccn1` (stereo unspecified) [ROSIGLITAZONE]: the Activity in the data set with Caco-2 is given as 100%; in the data set on Mus musculus [6], -56%; in the data set on Mus musculus [7], -55%; in the data set with Mus musculus [8] it was 0.56%. The Stability in the data set on Liver microsomes [4] worked out at 21%; in the data set on Liver microsomes [5], 45%.
In the case of `CCO[C@@H](Cc1ccc(OCCc2ccc(OS(C)(=O)=O)cc2)cc1)C(=O)O` [TESAGLITAZAR], the Activity is listed as 78% with Caco-2, -60% in the data set on Mus musculus [6], -94% with Mus musculus [7] and 1.9% in the data set with Mus musculus [8]. The results for the Stability with Liver microsomes [4] and in the data set with Liver microsomes [5] were 100% and 97%, respectively.

(Values after ChEMBL document CHEMBL1151889, “4,4-Dimethyl-1,2,3,4-tetrahydroquinoline-based PPARalpha/gamma agonists. Part. II: Synthesis and pharmacological evaluation of oxime and acidic head group structural variations” (Bioorg Med Chem Lett, 2009).)
